Screens deposited in PubChem BioAssay by several laboratories.
In the library only some 5.8% were active in any assay of this set; here they are far more common.
ROMK mod – ROMK potassium channel modulators, primary screen, cell-based, thallium flux, MLSMR library. ATP-sensitive inward rectifier potassium channel 1 (Homo sapiens), P48048. Tet-inducible ROMK, thallium flux fluorescence; actives lie on both sides. B-score at 10 µM. actives 2% (n = 130,000). AID 1918, 2009;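 active means signal ratio slope over the read window, or its plate-corrected B-score, at least 3 SD from the plate mean, either direction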;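 further: B-score of the F/F0 ratio slope over 7 to 12 s after thallium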
Target sequence (P48048 whole entry, looked up): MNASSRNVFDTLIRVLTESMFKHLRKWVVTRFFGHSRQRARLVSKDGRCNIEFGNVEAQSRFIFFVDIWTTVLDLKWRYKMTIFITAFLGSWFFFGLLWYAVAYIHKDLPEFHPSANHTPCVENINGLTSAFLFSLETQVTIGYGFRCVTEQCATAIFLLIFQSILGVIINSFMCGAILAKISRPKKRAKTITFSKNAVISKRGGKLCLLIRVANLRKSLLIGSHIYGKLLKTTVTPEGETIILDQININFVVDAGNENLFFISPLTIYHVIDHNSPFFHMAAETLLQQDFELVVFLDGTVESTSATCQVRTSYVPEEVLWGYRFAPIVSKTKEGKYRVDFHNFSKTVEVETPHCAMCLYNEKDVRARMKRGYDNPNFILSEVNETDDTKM
14-3-3 Bad inh – inhibitors of 14-3-3 zeta/Bad binding, primary screen, biochemical, TR-FRET, bovine 14-3-3 zeta | inhibition, % at 21.7 µM | actives 0.71% (n = 220,000) | TR-FRET 14-3-3zeta/Dy647-pBad peptide displacement, 1 h | 14-3-3 protein zeta/delta (Bos taurus), P63103 | AID 781, 2007;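 active means inhibition above about 70%, limit read from the data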
Cl transport mod – KCC2 cotransporter modulators, thallium flux, primary screen, cell-based, HEK293 KCC2, FluoZin-2 fluorescence, MLSMR; Solute carrier family 12 member 5 (Homo sapiens), Q9H2X9; KCC2 cells, thallium flux FluoZin-2 fluorescence; B-score of Tl+ flux slope (higher = more flux/activation; lower = inhibition) at 10 µM; actives 2.2% (n = 190,000);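 active means thallium flux slope and its plate-corrected score both differing from the plate sample mean at a set confidence after two filtering rounds, in either direction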;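 further: slope of fluorescence scaled to starting intensity during 10 to 20 s after thallium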
RBBP9 inh – human RBBP9 inhibitors, primary screen, biochemical, fluorescence polarization, FP-Rh probe, HTS; Serine hydrolase RBBP9 (Homo sapiens), O75884; recombinant RBBP9; inhibition, % at 7.94 µM; actives 0.2% (n = 220,000);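 active means inhibition above the campaign mean of all tested compounds plus 3 SD, cut at about 14% in these data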
Target sequence (O75884 whole entry, looked up): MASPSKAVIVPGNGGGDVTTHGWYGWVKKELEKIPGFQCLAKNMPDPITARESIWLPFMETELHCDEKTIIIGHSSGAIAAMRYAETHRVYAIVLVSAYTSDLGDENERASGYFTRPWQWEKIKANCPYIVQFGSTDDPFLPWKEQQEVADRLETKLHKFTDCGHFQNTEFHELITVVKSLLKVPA
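Test system: recombinant human RBBP9; Timing: 30 min then 45 min, 25 °C; Detection: fluorescence polarization; Control set: RBBP9 with DMSO as uninhibited control, no-protein wells as full inhibition; Compound dosing: one concentration, 7.94 µM nominal, 0.794% DMSO; Probe or stimulus: FP-Rh activity-based probe, 375 nM before mixing.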
WT yeast gro inh – growth inhibition of WT strain, primary screen, mitochondrial fusion inhibitor project, WT and mutant strains, chemical genetic; AID 1362, 2008; inhibition, % at 10 µM; actives 2.1% (n = 190,000); mitochondrial fusion phenotypic screen; in the data active means inhibition above about 58%; tested in S. cerevisiae
p47phox inh – p47phox/p22phox peptide binding inhibitors, primary screen, biochemical, uHTS, NADPH oxidase regulatory subunit | fluorescence polarization, 2 h | Neutrophil cytosol factor 1 (Homo sapiens), P14598 | inhibition, % at 24.7 µM | AID 1274, 2008 | actives 0.53% (n = 220,000);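 active means inhibition above about 30%, limit read from the data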
KCC2 secondary – KCC2 modulators in sodium-free buffer, confirmation, cell-based, HEK293 KCC2, thallium flux, secondary assay; shares compounds with Cl transport mod; FluoZin2 fluorescence; active compounds read high; normalised thallium flux (F/F0 slope) at 10 µM; actives 15% (n = 3,700); AID 1713, 2009;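 active means thallium flux slope above the same plate's solvent-only control mean plus 3 SD; inconclusive means the two replicate wells disagree; inactive means no significant difference from solvent-only control wells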
KCC2 bumet counter – thallium flux persisting under bumetanide in KCC2 cells, confirmation, counter-screen for KCC2 modulator project, cell-based, HEK293 KCC2, FluoZin2, secondary assay 3 | shares compounds with Cl transport mod | HEK293-KCC2 + bumetanide/ouabain; active compounds read high | normalized thallium flux at 10 µM | actives 49% (n = 3,700) | AID 1714, 2009;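 active means thallium entry rate above the same plate's blocked-transporter control wells by more than 3 SD; inconclusive means the two repeat wells disagree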;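 further: raw slope of fluorescence over initial fluorescence between 10 and 20 s after thallium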
KCC2 secondary2 – KCC2 modulators without ouabain present, confirmation, cell-based, HEK293 KCC2, thallium flux, FluoZin2, secondary assay 2 | shares compounds with Cl transport mod | thallium flux FluoZin2 fluorescence; actives lie on both sides; F/F0 rise rate, 10–20 s post-thallium | normalized thallium flux at 10 µM | actives 23% (n = 3,700);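 active means thallium flux slope more than 3 SD above or below the plate's solvent-only control mean, mostly below; inconclusive means the two repeat wells disagreed; inactive means no significant shift from solvent-only controls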
HEK293 Tl flux – thallium flux modulation in parental HEK cells, confirmation, counter-screen for KCC2 modulator project, cell-based, counterscreen 1; actives 46% (n = 3,700); AID 1716, 2009; thallium flux rate (normalised fluorescence) at 10 µM; HEK293 parental cells, thallium flux FluoZin2, ouabain; baseline-ratio fluorescence slope, 10–20 s after thallium; shares compounds with Cl transport mod;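 active means thallium flux rate significantly above the same plate's solvent-only control wells, beyond their mean plus 3 SD; inconclusive means the two replicate wells gave conflicting results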
KCC2 ouabain – KCC2 inhibitors and activators, ouabain retest, confirmation, HEK-KCC2 cells | shares compounds with Cl transport mod | HEK293-KCC2, thallium flux FluoZin2 fluorescence; bidirectional: low = inhibitor, high = activator | raw Tl+ flux slope (below DMSO = inhibition, above = activation) at 10 µM | actives 48% (n = 3,700);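 active means thallium flux slope beyond 3 SD from same-plate DMSO control mean in most replicates, usually higher, sometimes lower; inconclusive means repeat tests gave conflicting results; inactive means no significant difference from controls in most replicates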;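 further: slope of initial-normalized fluorescence between seconds 10 and 20 after thallium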
HEK counter2 – native HEK Tl+ uptake effects, second counter-screen – HEK cells, counterscreen 2, counter-screen for KCC2 modulator project, confirmation | actives 33% (n = 3,700) | HEK293 parental, thallium flux FluoZin-2 fluorescence slope | thallium flux slope at 10 µM | shares compounds with Cl transport mod | AID 1718, 2009;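 active means thallium flux slope above the same plate's solvent-control mean plus 3 SD in both duplicate wells; inconclusive means duplicate wells that disagreed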;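 further: run without ouabain in cells lacking the KCC2 cotransporter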
Large screens that a line does not name were inactive (follow-up assays come after a bar, where shown).

CN=C(Nc1ccc(C(=O)OC)s1)c1ccc(Cl)cc1	none
CC(Cl)C(=O)NNC(=O)CNS(=O)(=O)c1ccccc1 (stereo unspecified)	none
COc1ccc(N/N=C(/C)c2cnnc(-c3ccccc3)n2)cc1	none
CCc1nn(C)c(N)c1C	none
Cc1cc(NC(=O)CSc2ccc(-c3ccccc3)nn2)no1	Cl transport mod -7.45 (no result: ROMK mod) | KCC2 secondary inactive | KCC2 bumet counter inactive | KCC2 secondary2 0.0243 | HEK293 Tl flux inconclusive | KCC2 ouabain 0.013 | HEK counter2 inactive
NNC(=O)c1cc2sccc2s1	none (no result: ROMK mod, WT yeast gro inh)
O=C(c1cc(COc2c(F)cccc2F)on1)N1CCc2ccccc2C1	Cl transport mod -4.4 | KCC2 secondary inactive | KCC2 bumet counter inactive | KCC2 secondary2 inactive | HEK293 Tl flux inactive | KCC2 ouabain 0.015 | HEK counter2 inactive
COCCCNCC1C(Oc2ccc(Cl)cc2)C(=O)N1c1ccccc1C (stereo unspecified)	none
Fc1ccccc1/C=N/n1cc(-c2ccccc2)[nH]c1=S	Cl transport mod 75 (no result: ROMK mod, WT yeast gro inh) | KCC2 secondary 0.026 | KCC2 bumet counter 0.12 | KCC2 secondary2 inactive | HEK293 Tl flux 0.053 | KCC2 ouabain 0.067 | HEK counter2 0.017
c1ccc(N2CCN(c3ccccc3)C2c2cccs2)cc1	Cl transport mod -5.46 (no result: ROMK mod) | KCC2 secondary inactive | KCC2 bumet counter inactive | KCC2 secondary2 inactive | HEK293 Tl flux inactive | KCC2 ouabain inactive | HEK counter2 inactive
Cn1nc(C(=O)Nc2nc3ccc(S(C)(=O)=O)cc3s2)ccc1=O	Cl transport mod 4.7 | KCC2 secondary inactive | KCC2 bumet counter 0.021 | KCC2 secondary2 inactive | HEK293 Tl flux 0.013 | KCC2 ouabain inactive | HEK counter2 inconclusive
O=C(Oc1ccc2ccccc2c1Cl)N1CCCC1	none (no result: ROMK mod, Cl transport mod) | KCC2 secondary inactive | KCC2 bumet counter inactive | KCC2 secondary2 inactive | HEK293 Tl flux inactive | KCC2 ouabain 0.015 | HEK counter2 inactive
C/C(=N\NC(=O)c1ccc([N+](=O)[O-])c(C)c1)c1ccccc1Cl	Cl transport mod 12 | KCC2 secondary inconclusive | KCC2 bumet counter 0.046 | KCC2 secondary2 inactive | HEK293 Tl flux inconclusive | KCC2 ouabain 0.041 | HEK counter2 inconclusive
O=C(Nc1ccccc1)c1cc(S(=O)(=O)N2CCSCC2)ccc1Cl	none
Fc1ccc(-n2c(-c3ccc4ccccc4n3)n[nH]c2=S)cc1	Cl transport mod 6.63 | KCC2 secondary inconclusive | KCC2 bumet counter 0.0224 | KCC2 secondary2 inactive | HEK293 Tl flux 0.0178 | KCC2 ouabain 0.0272 | HEK counter2 0.0183
Cc1ccc(NC(=O)C2CC(=O)Nc3ncnn32)c(C)c1 (stereo unspecified)	none (no result: ROMK mod, WT yeast gro inh)
CCOc1ccc(C2C(=O)N(C3CCCCC3)CC(=O)N2CC2CCCO2)cc1OC (stereo unspecified)	none (no result: ROMK mod, Cl transport mod) | KCC2 secondary inactive | KCC2 bumet counter inactive | KCC2 secondary2 inactive | HEK293 Tl flux inactive | KCC2 ouabain inactive | HEK counter2 inactive
O=c1[nH]cnc2scc(-c3ccccc3)c12	none (no result: ROMK mod)
O=C(CSc1ccccc1C(=O)NCc1ccccc1)NC12CC3CC(CC(C3)C1)C2	Cl transport mod -3.6 (no result: ROMK mod) | KCC2 secondary inconclusive | KCC2 bumet counter inconclusive | KCC2 secondary2 0.022 | HEK293 Tl flux inactive | KCC2 ouabain inconclusive | HEK counter2 inactive
Cc1ccc(NC(=O)/C(=C\C=C\c2ccccc2)NC(=O)c2ccccc2)cc1	Cl transport mod -4 (no result: ROMK mod) | KCC2 secondary inconclusive | KCC2 bumet counter inactive | KCC2 secondary2 inactive | HEK293 Tl flux inactive | KCC2 ouabain 0.013 | HEK counter2 inactive
O=C(COC(=O)c1ccc(Cl)c(S(=O)(=O)N2CCCCC2)c1)NCC1CCCO1 (stereo unspecified)	none (no result: p47phox inh)
Cc1ccc(-n2c(COc3cccc(C)c3)n[nH]c2=S)cc1	Cl transport mod 5.6 (no result: ROMK mod) | KCC2 secondary inactive | KCC2 bumet counter 0.064 | KCC2 secondary2 inactive | HEK293 Tl flux 0.016 | KCC2 ouabain 0.036 | HEK counter2 0.021
O=C(CSc1nnc(CNc2ccccc2)o1)N1CCCc2ccccc21	Cl transport mod -4.9 | KCC2 secondary inactive | KCC2 bumet counter inactive | KCC2 secondary2 0.024 | HEK293 Tl flux inactive | KCC2 ouabain inactive | HEK counter2 inactive
Cc1ccc2cccc(NC(=S)NC(=O)c3c(Br)cnn3C)c2n1	Cl transport mod 5.72 (no result: ROMK mod) | KCC2 secondary inactive | KCC2 bumet counter 0.0151 | KCC2 secondary2 inactive | HEK293 Tl flux 0.0145 | KCC2 ouabain 0.0287 | HEK counter2 0.0122
O=C1Nc2ccc([N+](=O)[O-])cc2OC1CCN1CCN(Cc2ccccc2)CC1 (stereo unspecified)	Cl transport mod -4.2 | KCC2 secondary inactive | KCC2 bumet counter inactive | KCC2 secondary2 0.026 | HEK293 Tl flux inactive | KCC2 ouabain 0.013 | HEK counter2 inactive
CC(C)C(OC(=O)c1cccc(S(=O)(=O)NCC(F)(F)F)c1)C(=O)NC(N)=O (stereo unspecified)	none
COc1ccc(-n2c(C)cc(C(=O)CSc3nnc(-c4ccoc4C)n3C)c2C)cc1	none (no result: Cl transport mod) | KCC2 secondary inactive | KCC2 bumet counter inactive | KCC2 secondary2 inactive | HEK293 Tl flux inconclusive | KCC2 ouabain inactive | HEK counter2 inactive
